Screening results: PubChem BioAssay, Johns Hopkins Ion Channel Center
Hits are enriched below; roughly 3.7% of the tested compounds scored in any of these assays.
KCNK9 block = KCNK9 potassium channel inhibitors, primary screen, HEK293 cells, thallium flux | Potassium channel subfamily K member 9 (Homo sapiens), Q9NPC2 | FluxOR thallium flux fluorescence; hits give low values | B-score at 10 µM | hit rate 1.2% among 310,000 | AID 488922, 2010;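 active means ratio B-score over 3 SD below the library mean, with starting fluorescence within 5 SD of its mean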;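 further: negative B-score means less thallium flux so channel inhibition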
KCNK3 inh = human KCNK3 channel inhibitors, primary screen, CHO cells, FluxOR thallium flux, B-score; Potassium channel subfamily K member 3 (Homo sapiens), O14649; FluxOR fluorescence; hits give low values; B-score at 10 µM; hit rate 0.84% among 340,000; AID 602410, 2012;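 active means B-score under library mean minus 4 SD, starting fluorescence ratio at most library mean plus 5 SD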;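 further: more negative B-score means stronger inhibition of thallium flux through KCNK3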
hERG protect = hERG rescue from dofetilide block, primary screen, cell-based, CHO-hERG, FluxOR thallium flux, dofetilide IC70; Voltage-gated inwardly rectifying potassium channel KCNH2 (Homo sapiens), Q12809; dofetilide IC70 present; activation (rescue from dofetilide block), less the hit threshold, % at 10 µM; hit rate 0.51% among 310,000; AID 1511, 2009;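 active means activation above the mean of controls blocked by dofetilide plus 5 SD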;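 further: thallium influx through hERG after potassium depolarization seen as dye fluorescence rise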
Kir21 block = inhibitors of mouse Kir2.1 inward-rectifier potassium channel; HEK293-Kir2.1, FluxOR thallium flux fluorescence; hits give low values; B-score at 10 µM; hit rate 0.85% among 310,000;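 active means fluorescence ratio B-score at or below minus 3 SD of library scores, with starting-brightness B-score within 2 SD, cut at about -4.2 in these data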;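 further: channel flux triggered by added potassium and thallium sulfate stimulus; B-score of peak minus minimum fluorescence over baseline after thallium stimulus; more negative B-score means stronger Kir2.1 block with less thallium influx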
Target sequence (P35561 whole entry, looked up): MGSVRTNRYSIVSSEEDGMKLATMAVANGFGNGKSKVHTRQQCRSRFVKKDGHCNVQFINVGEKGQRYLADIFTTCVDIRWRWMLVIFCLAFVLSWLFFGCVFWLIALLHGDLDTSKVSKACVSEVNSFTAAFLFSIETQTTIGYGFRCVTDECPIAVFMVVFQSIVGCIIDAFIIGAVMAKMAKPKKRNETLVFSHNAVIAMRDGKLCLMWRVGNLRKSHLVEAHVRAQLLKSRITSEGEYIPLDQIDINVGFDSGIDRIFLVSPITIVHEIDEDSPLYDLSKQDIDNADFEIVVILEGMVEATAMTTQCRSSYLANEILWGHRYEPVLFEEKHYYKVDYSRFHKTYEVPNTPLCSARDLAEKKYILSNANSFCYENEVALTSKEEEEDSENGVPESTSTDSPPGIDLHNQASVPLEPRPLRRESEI
KCNQ1 pot = potentiators or activators of KCNQ1 channel, primary screen, cell-based, thallium flux, high-throughput; Potassium voltage-gated channel subfamily KQT member 1 (Homo sapiens), P51787; CHO-K1 KCNQ1, thallium flux FluxOR fluorescence; hits give high values; B-score at 10 µM; hit rate 0.35% among 310,000;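 active means fluorescence ratio B-score, a plate-corrected score, at least three library SD, with initial intensity B-score within 5 SD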
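Doses: Single concentration per compound, DMSO matched to controls | Test system: KCNQ1-transfected CHO-K1 cells | Timing: 90 min dye loading and 20 min compound exposure, both at room temperature | Measured by: Kinetic FluxOR thallium fluorescence, 10-s 1-Hz baseline, 110-s post-stimulus read | Medium: Assay buffer with matched DMSO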
KCNQ1 inh = inhibitors of human KCNQ1 channel, primary screen, cell-based, thallium flux, high-throughput | Potassium voltage-gated channel subfamily KQT member 1 (Homo sapiens), P51787 | CHO-K1 KCNQ1, FluxOR thallium flux fluorescence; hits give high values | B-score at 10 µM | hit rate 1.3% among 310,000;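 active means compounds whose thallium flux B-score, printed positive for inhibition, exceeds three library SD while starting fluorescence stays within three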;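 further: channel opened by potassium depolarization with thallium stimulus after 20 min compound exposure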
KCNK3 inh conf = retest of human KCNK3 channel inhibitors, confirmation, CHO cells, FluxOR thallium flux, triplicate; shares compounds with KCNK3 inh; FluxOR fluorescence; 0% buffer, 100% carvedilol maximal block; ratio percent of control, % at 10 µM; hit rate 99% among 2,400; AID 651638, 2012;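 active means ratio percent of control, averaged over triplicates, above buffer control mean plus 5 SD, cut at about 64% in these data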;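 further: ratio is the fluorescence rise from min to max over baseline after thallium stimulus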
KCNK3 noninduced = thallium flux inhibition in non-induced cells, primary screen, counter-screen for KCNK3 inhibitor project, cell-based, non-induced KCNK3 line, FluxOR thallium, triplicate; shares compounds with KCNK3 inh; non-induced KCNK3 parental cells; hits give low values; thallium flux ratio (lower = more inhibition) at 10 µM; hit rate 40% among 2,400;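 active means thallium flux ratio, averaged over three wells, more than 5 SD below the buffer control mean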;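 further: host cells are CHO cells without KCNK3 induction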
Of the large screens only hits and unclear results are named; the others gave an inactive call (follow-up assays come after a bar, where shown).

CCCCn1c(O)c(/C=N/N2CCCCC2c2cccnc2)c(=O)[nH]c1=S (stereo unspecified)	none
CSc1ccc(CN2CCN(C(=O)Cc3ccccc3)CC2)cc1	none
CCN(CC)C(=O)c1ccc(NC(=O)Nc2ccccc2F)cc1	KCNK3 inh -9.1 | KCNK3 inh conf 85 | KCNK3 noninduced 0.16
CC(C)CCNC(=O)c1cc(C(=O)c2cc(Br)ccc2O)cn(CCC(C)C)c1=O	KCNK3 inh -11 | KCNK3 inh conf 103 | KCNK3 noninduced inactive
Clc1ccc(CCC(Cn2ccnc2)Sc2c(Cl)cccc2Cl)cc1 (stereo unspecified)	KCNK3 inh -14 (no result: KCNK9 block, hERG protect, Kir21 block, KCNQ1 pot, KCNQ1 inh) | KCNK3 inh conf 120 | KCNK3 noninduced 0.15
CCN(CC)C(=O)c1ccc(NC(=O)CCCSc2ccccc2)cc1	none
COc1ccc(N=Cc2c(O)n(Cc3ccccc3)c(=S)[nH]c2=O)c(OC)c1	KCNK3 inh -8.7, KCNQ1 inh 6 | KCNK3 inh conf 151 | KCNK3 noninduced inactive
COCCCn1c(N)c(C(=O)OCCOC)c2nc3ccccc3nc21	none
CCN(CC)S(=O)(=O)c1cccc(N=Nc2c(O)n(CC)c(=S)n(CC)c2=O)c1	KCNK9 block -6.8, KCNK3 inh -12 | KCNK3 inh conf 117 | KCNK3 noninduced inactive
CCCCn1c(=O)c(C(=O)Nc2ccccn2)c(O)c2ccccc21	KCNK3 inh -8.7, KCNQ1 inh 7 | KCNK3 inh conf 104 | KCNK3 noninduced 0.14
